# From ChEMBL document CHEMBL1135836, “Cyclodextrin-derived host molecules as reversal agents for the neuromuscular blocker rocuronium bromide: synthesis and structure-activity relationships” (J Med Chem, 2002)
# Experiments:
# Type in all cases: functional
# [1] = test system: Cavia porcellus; assay: In vivo reversal activity versus ~90% block by rocuronium in guinea pig
# Method in brief: (§1)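 Male Dunkin-Hartley guinea pigs (600-900 g), anaesthetized ip with pentobarbitone 10 mg/kg plus urethane 1000 mg/kg, tracheotomized and ventilated. Continuous iv rocuronium infusion (~10 nmol kg-1 min-1) was raised to a steady 85-90% block. Increasing iv doses of agent were given cumulatively. ED50 = 50% recovery versus preblock twitch, by regression. Mean ± SEM of at least two experiments, or one.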
# [2] = species: Mus musculus; assay: In vitro reversal activity versus ~90% block by rocuronium in isolated mouse hemidiaphragm, expressed as % of maximum reversal at 144 uM conc.
# [3] = test system: Cavia porcellus; assay: In vivo reversal activity versus ~90% block by rocuronium in guinea pig, expressed as % of maximum reversal at 12 umol/kg conc.
# Method in brief: (§2)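 Male Dunkin-Hartley guinea pigs (600-900 g) anaesthetized ip with pentobarbitone 10 mg/kg plus urethane 1000 mg/kg, tracheotomized and artificially ventilated. Continuous iv rocuronium bromide infusion (~10 nmol kg-1 min-1) raised until steady-state twitch block of 85-90%. Increasing single iv doses of reversal agent given by a separate catheter. Max reversal is peak twitch recovery versus preblock height at highest dose tested; means ± SEM, n ≥ 2 or single experiment.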
# [4] = species: Mus musculus; assay: In vitro reversal activity versus ~90% block by rocuronium in isolated mouse hemidiaphragm, expressed as effective conc.
# [5] = test system: Felis catus; assay: Percentage of maximum change in blood pressure in anesthetized cat dosed at 0.2 umol/kg (by bolus injection)
# Method in brief: (§3)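 Anaesthetized cats, left for 1 h after surgery to stabilize. Tibialis anterior twitch was evoked via the sciatic nerve with supramaximal 0.25 ms pulses at 0.1 Hz. Rocuronium in phosphate buffer (pH 4) was infused continuously (10.24 ± 1.31 nmol kg-1 min-1). Increasing doses of agent in saline were then given as iv boluses while mean arterial blood pressure and heart rate were recorded; means of three independent experiments.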
# [6] = test system: Felis catus; assay: Percentage of maximum change in blood pressure in anesthetized cat dosed at 0.4 umol/kg (by bolus injection); method in brief: as §3
# [7] = test system: Felis catus; assay: Percentage of maximum change in blood pressure in anesthetized cat dosed at 0.6 umol/kg (by bolus injection); method in brief: as §3
# [8] = test system: Felis catus; assay: Percentage of maximum change in blood pressure in anesthetized cat dosed at 0.8 umol/kg (by bolus injection); method in brief: as §3
# [9] = test system: Felis catus; assay: % of maximum change of decrease in HR by vagal stimulation in anesthetized cat at 0.2umol/kg, by bolus injection
# [10] = test system: Felis catus; assay: % of maximum change of decrease in HR by vagal stimulation in anesthetized cat at 0.4umol/kg, by bolus injection
# [11] = test system: Felis catus; assay: Percentage of maximum change in blood pressure in anesthetized cat dosed at 1.0 umol/kg (by bolus injection); method in brief: as §3
# [12] = test system: Felis catus; assay: Percentage of maximum change in blood pressure in anesthetized cat dosed at 1.2 umol/kg (by bolus injection); method in brief: as §3
# [13] = test system: Felis catus; assay: Percentage of maximum change in blood pressure in anesthetized cat dosed at 1.4 umol/kg (by bolus injection); method in brief: as §3
# [14] = test system: Felis catus; assay: Percentage of maximum change in blood pressure in anesthetized cat dosed at 1.6 umol/kg (by bolus injection); method in brief: as §3
# [15] = test system: Felis catus; assay: % of maximum change of increase in contraction of nictitating membrane in anesthetized cat at 0.2umol/kg, by bolus injection
# [16] = test system: Felis catus; assay: % of maximum change of increase in contraction of nictitating membrane in anesthetized cat at 0.6umol/kg, by bolus injection
# [17] = test system: Felis catus; assay: % of maximum change of increase in contraction of nictitating membrane in anesthetized cat at 0.8umol/kg, by bolus injection
# [18] = test system: Felis catus; assay: % of maximum change of increase in contraction of nictitating membrane in anesthetized cat at 1.0umol/kg, by bolus injection
# [19] = test system: Felis catus; assay: % of maximum change of increase in contraction of nictitating membrane in anesthetized cat at 1.2umol/kg, by bolus injection
# [20] = test system: Felis catus; assay: % of maximum change of increase in contraction of nictitating membrane in anesthetized cat at 1.4umol/kg, by bolus injection
# [21] = test system: Felis catus; assay: % of maximum change of increase in contraction of nictitating membrane in anesthetized cat at 1.6umol/kg, by bolus injection
# [22] = test system: Felis catus; assay: % of maximum change of increase in contraction of nictitating membrane in anesthetized cat at 1.8umol/kg, by bolus injection
# [23] = test system: Felis catus; assay: % of maximum change of decrease in HR by vagal stimulation in anesthetized cat at 0.6umol/kg, by bolus injection
# [24] = test system: Felis catus; assay: % of maximum change of decrease in HR by vagal stimulation in anesthetized cat at 0.8umol/kg, by bolus injection
# [25] = test system: Felis catus; assay: % of maximum change of decrease in HR by vagal stimulation in anesthetized cat at 1.0umol/kg, by bolus injection
# [26] = test system: Felis catus; assay: % of maximum change of decrease in HR by vagal stimulation in anesthetized cat at 1.2umol/kg, by bolus injection
# [27] = test system: Felis catus; assay: % of maximum change of decrease in HR by vagal stimulation in anesthetized cat at 1.4umol/kg, by bolus injection
# [28] = test system: Felis catus; assay: % of maximum change of decrease in HR by vagal stimulation in anesthetized cat at 1.6umol/kg, by bolus injection
# [29] = test system: Felis catus; assay: % of maximum change of decrease in HR by vagal stimulation in anesthetized cat at 1.8umol/kg, by bolus injection
# [30] = test system: Felis catus; assay: Percentage of maximum change of heart rate in anesthetized cat at 0.2umol/kg, by bolus injection; method in brief: as §3
# [31] = test system: Felis catus; assay: Percentage of maximum change of heart rate in anesthetized cat at 0.6umol/kg, by bolus injection; method in brief: as §3
# [32] = test system: Felis catus; assay: Percentage of maximum change of heart rate in anesthetized cat at 0.8umol/kg, by bolus injection; method in brief: as §3
# [33] = test system: Felis catus; assay: Percentage of maximum change of heart rate in anesthetized cat at 1.0umol/kg, by bolus injection; method in brief: as §3
# [34] = test system: Felis catus; assay: Percentage of maximum change of heart rate in anesthetized cat at 1.2umol/kg, by bolus injection; method in brief: as §3
# [35] = test system: Felis catus; assay: Percentage of maximum change of heart rate in anesthetized cat at 1.4umol/kg, by bolus injection; method in brief: as §3
# [36] = test system: Felis catus; assay: Percentage of maximum change of heart rate in anesthetized cat at 1.6umol/kg, by bolus injection; method in brief: as §3
# [37] = test system: Felis catus; assay: Percentage of maximum change of heart rate in anesthetized cat at 1.8umol/kg, by bolus injection; method in brief: as §3
# [38] = test system: Cavia porcellus; assay: In vivo reversal activity versus ~90% block by rocuronium in guinea pig, expressed as % of maximum reversal at 0.3 umol/kg conc.; method in brief: as §1
# [39] = species: Mus musculus; assay: In vitro reversal activity versus ~90% block by rocuronium in isolated mouse hemidiaphragm, expressed as % of maximum reversal at 3.6 uM conc.
# [40] = test system: Felis catus; assay: Percentage of maximum change of heart rate in anesthetized cat at 0.4umol/kg, by bolus injection; method in brief: as §3
# [41] = test system: Felis catus; assay: Percentage of maximum change in blood pressure in anesthetized cat dosed at 1.8 umol/kg (by bolus injection); method in brief: as §3
# [42] = test system: Felis catus; assay: % of maximum change of increase in contraction of nictitating membrane in anesthetized cat at 0.4umol/kg, by bolus injection
# [43] = test system: Cavia porcellus; assay: In vivo reversal activity versus ~90% block by rocuronium in guinea pig, expressed as % of maximum reversal at 3.9 umol/kg conc.; method in brief: as §2
# [44] = species: Mus musculus; assay: In vitro reversal activity versus ~90% block by rocuronium in isolated mouse hemidiaphragm, expressed as % of maximum reversal at 18 uM conc.
smiles,measurement,setting,value
O=C([O-])CCSCC1O[C@@H]2O[C@@H]3C(CO)O[C@H](O[C@@H]4C(CO)O[C@H](O[C@@H]5C(CO)O[C@H](O[C@@H]6C(CO)O[C@H](O[C@@H]7C(CO)O[C@H](O[C@@H]8C(CO)O[C@H](O[C@@H]9C(CO)O[C@H](O[C@H]1C(O)C2O)C(O)C9O)C(O)C8O)C(O)C7O)C(O)C6O)C(O)C5O)C(O)C4O)C(O)C3O.[Na+] (stereo partly drawn),ED50,[1],1.3 µmol/kg
same,Max reversal,[2],94.5%
same,Max reversal,[3],100.6%
same,EC50,[4],17.2 µM
O=C([O-])CCSCC1O[C@@H]2O[C@@H]3C(CSCCC(=O)[O-])O[C@H](O[C@@H]4C(CSCCC(=O)[O-])O[C@H](O[C@@H]5C(CSCCC(=O)[O-])O[C@H](O[C@@H]6C(CSCCC(=O)[O-])O[C@H](O[C@@H]7C(CSCCC(=O)[O-])O[C@H](O[C@@H]8C(CSCCC(=O)[O-])O[C@H](O[C@@H]9C(CSCCC(=O)[O-])O[C@H](O[C@H]1C(O)C2O)C(O)C9O)C(O)C8O)C(O)C7O)C(O)C6O)C(O)C5O)C(O)C4O)C(O)C3O.[Na+].[Na+].[Na+].[Na+].[Na+].[Na+].[Na+].[Na+] (stereo partly drawn),BP,[5],-7.3 mmHg
same,BP,[6],-6.5 mmHg
same,BP,[7],3.5 mmHg
same,BP,[8],-3.3 mmHg
same,Decrease,[9],-2.9%
same,Decrease,[10],-6.7%
same,ED50,[1],0.03 µmol/kg
same,BP,[11],-3.2 mmHg
same,BP,[12],-3.3 mmHg
same,BP,[13],-3.3 mmHg
same,BP,[14],-5 mmHg
same,Max change,[15],0%
same,Max change,[16],0%
same,Max change,[17],3.7%
same,Max change,[18],8.7%
same,Max change,[19],3.7%
same,Max change,[20],3.7%
same,Max change,[21],3.7%
same,Max change,[22],12.5%
same,Decrease,[23],-6.7%
same,Decrease,[24],2.2%
same,Decrease,[25],0%
same,Decrease,[26],0%
same,Decrease,[27],0.7%
same,Decrease,[28],0%
same,Decrease,[29],11%
same,HR,[30],-4.1%
same,HR,[31],-7.5 beats min-1
same,HR,[32],-6.3 beats min-1
same,HR,[33],-3.4 beats min-1
same,HR,[34],-4 beats min-1
same,HR,[35],-3.7 beats min-1
same,HR,[36],-6.9 beats min-1
same,HR,[37],-14.3 beats min-1
same,Max reversal,[38],92.5%
same,Max reversal,[39],95.1%
same,EC50,[4],1.2 µM
same,HR,[40],-5.5 beats min-1
same,BP,[41],-5 mmHg
same,Max change,[42],0%
OCCCCSCC1O[C@@H]2O[C@@H]3C(CSCCCCO)O[C@H](O[C@@H]4C(CSCCCCO)O[C@H](O[C@@H]5C(CSCCCCO)O[C@H](O[C@@H]6C(CSCCCCO)O[C@H](O[C@@H]7C(CSCCCCO)O[C@H](O[C@@H]8C(CSCCCCO)O[C@H](O[C@@H]9C(CSCCCCO)O[C@H](O[C@H]1C(O)C2O)C(O)C9O)C(O)C8O)C(O)C7O)C(O)C6O)C(O)C5O)C(O)C4O)C(O)C3O (stereo partly drawn),ED50,[1],3.94 µmol/kg
same,Max reversal,[43],52.8%
same,Max reversal,[44],78.9%
same,EC50,[4],6.5 µM
